From ChEMBL document CHEMBL1131252, “Rational design and combinatorial evaluation of enzyme inhibitor scaffolds: identification of novel inhibitors of matrix metalloproteinases” (J Med Chem, 1998)

Legend:
[1] = biological target: T1, Interstitial collagenase (Homo sapiens, UniProt P03956); assay: Inhibition of Matrix Metalloprotease-1
T1 sequence (P03956 whole entry): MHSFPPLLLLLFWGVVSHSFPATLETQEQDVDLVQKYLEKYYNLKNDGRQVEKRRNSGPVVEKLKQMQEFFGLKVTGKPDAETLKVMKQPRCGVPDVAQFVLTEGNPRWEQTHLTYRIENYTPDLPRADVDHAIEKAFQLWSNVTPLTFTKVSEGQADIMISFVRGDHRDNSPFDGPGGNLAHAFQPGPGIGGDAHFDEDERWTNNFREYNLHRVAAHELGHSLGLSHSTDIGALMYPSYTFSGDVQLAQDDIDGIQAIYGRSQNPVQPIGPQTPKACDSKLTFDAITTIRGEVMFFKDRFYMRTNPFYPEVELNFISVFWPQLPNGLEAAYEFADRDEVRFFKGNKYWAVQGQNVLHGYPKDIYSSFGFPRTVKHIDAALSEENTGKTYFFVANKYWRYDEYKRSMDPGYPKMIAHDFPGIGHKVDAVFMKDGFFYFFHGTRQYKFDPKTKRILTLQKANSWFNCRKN
Summary of the method: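 Recombinant C-terminally truncated human collagenase-1 at 10 nM final, in 20 mM Hepes, 5 mM CaCl₂, 0.02% Brij35, 0.5 mM cysteine at room temperature. Inhibitor was added in degassed methanol (2% final), then 3 min later 10 μM Mca-Pro-Leu-Gly-Leu-Dpa-Ala-Arg-NH₂. Fluorescence (ex 330/em 430 nm) was read each minute for 30 min; IC50 was fitted as v_i = v_0/(1+[I]/IC50).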

[2] = biological target: T2, Stromelysin-1 (Homo sapiens, UniProt P08254); assay: Inhibition of Matrix Metalloprotease-3
T2 sequence (P08254 whole entry, the tested form may be a part): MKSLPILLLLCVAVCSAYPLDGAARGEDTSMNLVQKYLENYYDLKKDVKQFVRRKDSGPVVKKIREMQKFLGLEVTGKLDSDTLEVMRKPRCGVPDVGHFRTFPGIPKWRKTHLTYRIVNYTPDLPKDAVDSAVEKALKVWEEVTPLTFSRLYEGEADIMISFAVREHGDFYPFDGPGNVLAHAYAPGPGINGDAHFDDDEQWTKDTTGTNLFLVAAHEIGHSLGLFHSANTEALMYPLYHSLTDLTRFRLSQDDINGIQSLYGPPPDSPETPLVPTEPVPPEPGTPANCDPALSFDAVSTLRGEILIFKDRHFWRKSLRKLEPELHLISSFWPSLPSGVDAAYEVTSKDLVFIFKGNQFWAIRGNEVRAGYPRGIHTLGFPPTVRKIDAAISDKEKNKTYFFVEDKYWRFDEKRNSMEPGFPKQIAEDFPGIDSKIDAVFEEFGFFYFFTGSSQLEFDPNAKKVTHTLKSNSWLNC
Summary of the method: (§1)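 Stromelysin-1, recombinant human C-terminally truncated form, used at 10 nM final. Conditions: room temperature; Hepes 20 mM, CaCl₂ 5 mM, Brij35 0.02%, cysteine 0.5 mM; inhibitor in degassed methanol (2% final) preincubated 3 min. Reaction started with quenched-fluorescence substrate Mca-PLGL-Dpa-AR-NH₂ (10 μM final), read at ex 330/em 430 nm every minute for 30 min. IC50 came from rate fit v_i = v_0/(1+[I]/IC50).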

[3] = biological target: T3, Matrix metalloproteinase-9 (Homo sapiens, UniProt P14780); assay: Inhibition of Matrix Metalloprotease-9
T3 sequence (P14780 whole entry, the tested form may be a part): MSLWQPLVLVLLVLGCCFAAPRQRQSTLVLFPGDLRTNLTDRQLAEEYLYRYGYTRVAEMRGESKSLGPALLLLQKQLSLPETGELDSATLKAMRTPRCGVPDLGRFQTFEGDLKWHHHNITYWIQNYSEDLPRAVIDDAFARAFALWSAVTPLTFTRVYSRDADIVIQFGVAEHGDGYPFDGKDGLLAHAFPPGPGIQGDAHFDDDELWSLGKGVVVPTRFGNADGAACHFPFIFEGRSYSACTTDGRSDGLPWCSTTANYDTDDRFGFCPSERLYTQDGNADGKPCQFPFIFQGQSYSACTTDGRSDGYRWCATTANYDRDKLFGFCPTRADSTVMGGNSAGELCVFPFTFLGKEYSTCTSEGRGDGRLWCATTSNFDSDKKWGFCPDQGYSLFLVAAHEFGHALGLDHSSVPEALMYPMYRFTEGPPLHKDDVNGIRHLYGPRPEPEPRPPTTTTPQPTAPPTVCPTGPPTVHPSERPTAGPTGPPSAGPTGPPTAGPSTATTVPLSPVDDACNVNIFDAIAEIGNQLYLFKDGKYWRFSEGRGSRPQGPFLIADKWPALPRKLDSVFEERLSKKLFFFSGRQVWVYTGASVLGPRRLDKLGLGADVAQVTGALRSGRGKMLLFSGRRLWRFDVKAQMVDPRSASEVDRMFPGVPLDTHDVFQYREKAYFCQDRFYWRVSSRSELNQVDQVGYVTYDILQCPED
Summary of the method: (§2)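 Gelatinase-B, a recombinant C-terminally truncated form expressed in Pichia pastoris, used at 2 nM final. Buffer was 20 mM Hepes, 5 mM CaCl₂, 0.02% Brij35, 0.5 mM cysteine, at room temperature. Inhibitor in degassed methanol (2% final) was added 3 min before 10 μM Mca-Pro-Leu-Gly-Leu-Dpa-Ala-Arg-NH₂. Fluorescence at 330/430 nm was logged per minute for 30 min; IC50 was fitted to v_i = v_0/(1+[I]/IC50).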

[4] = biological target: T3, Matrix metalloproteinase-9; assay: Inhibition of gelatinase-B (Matrix metalloprotease-9); design: species or system Komagataella pastoris; summary of the method: as §2
[5] = biological target: T4, Matrilysin (Homo sapiens, UniProt P09237); assay: Inhibition of matrilysin (Matrix metalloprotease-7)
T4 sequence (P09237 whole entry): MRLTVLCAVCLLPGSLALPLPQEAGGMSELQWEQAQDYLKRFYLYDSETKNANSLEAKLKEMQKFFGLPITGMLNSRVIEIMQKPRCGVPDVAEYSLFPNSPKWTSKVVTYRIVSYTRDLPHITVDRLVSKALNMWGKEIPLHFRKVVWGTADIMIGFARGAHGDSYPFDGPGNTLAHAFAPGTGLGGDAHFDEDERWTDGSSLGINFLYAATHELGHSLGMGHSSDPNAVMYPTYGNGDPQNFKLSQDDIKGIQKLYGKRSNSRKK
Summary of the method: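 Matrilysin (recombinant C-terminally truncated human) at 0.5 nM final, room temperature, in buffer of 20 mM Hepes, 5 mM CaCl₂, 0.02% Brij35, 0.5 mM cysteine. Inhibitor was added from degassed methanol (2% final) with 3 min preincubation, then 10 μM quenched-fluorescence Mca-PLGL-Dpa-AR-NH₂ substrate. Fluorescence (ex 330/em 430 nm) was read once a minute for 30 min; IC50 came from v_i = v_0/(1+[I]/IC50).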

[6] = biological target: T1, Interstitial collagenase; assay: Inhibition of collagenase-1 (Matrix metalloprotease-1)
[7] = biological target: T2, Stromelysin-1; assay: Inhibition of stromelysin (Matrix metalloprotease-3); summary of the method: as §1
[8] = biological target: T2, Stromelysin-1; assay: Inhibition of stromelysin-1; summary of the method: as §1

SMILES | IC50 [1] [nM] | IC50 [2] [nM] | IC50 [3] [nM] | IC50 [4] [nM] | IC50 [5] [nM] | IC50 [6] [nM] | IC50 [7] [nM] | IC50 [8] [nM]
COc1ccc(CN2C(=O)[C@H](CS)NC(=O)[C@@H]2CC2CCCCC2)cc1 | 30 | 3800 | 79 | – | – | – | – | –
CCCCCCN1C(=O)[C@H](Cc2cccnc2)NC(=O)[C@H]1CS | – | – | – | – | – | 2000 | – | –
COc1ccc(CN2C(=O)[C@H](CS)NC(=O)[C@@H]2Cc2ccccc2)cc1 | 64 | 4040 | 2360 | – | – | – | – | –
CCCCCCCCN1C(=O)[C@H](Cc2cccnc2)NC(=O)[C@H]1CS | – | – | – | – | – | 10000 | – | –
CCCCN1C(=O)[C@H](CS)NC(=O)[C@@H]1Cc1ccccc1 | 319 | 19000 | 2360 | – | – | – | – | –
O=C1N[C@@H](CS)C(=O)N(Cc2ccc3ccccc3n2)[C@H]1CC1CCCCC1 | 35 | 2400 | 87 | – | – | – | – | –

More lines, now with the values ahead:

IC50 [1] [nM] | IC50 [2] [nM] | IC50 [3] [nM] | IC50 [4] [nM] | IC50 [5] [nM] | IC50 [6] [nM] | IC50 [7] [nM] | IC50 [8] [nM] | SMILES
47 | 2910 | 121 | 113 | 590 | 47 | 2300 | – | O=C1N[C@@H](CS)C(=O)N(CC2CCCCC2)[C@H]1CC1CCCCC1
– | – | – | 7000 | > 40000 | 2600 | > 40000 | – | O=C1N[C@H](CS)C(=O)N(CC2CCCCC2)[C@H]1CC1CCCCC1
– | – | – | > 40000 | > 40000 | 14000 | – | > 40000 | O=C1N[C@H](CS)C(=O)N(CC2CCCCC2)[C@@H]1CC1CCCCC1
220 | 3400 | 370 | – | – | – | – | – | CCCC[C@H]1C(=O)N[C@@H](CS)C(=O)N1CC1CCCCC1
– | – | – | 12000 | 4800 | – | – | > 40000 | O=C1N[C@@H](CS)C(=O)N(CC2CCCCC2)[C@@H]1CC1CCCCC1
